In ChEMBL document CHEMBL3769301, “Novel cis-selective and non-epimerisable C3 hydroxy azapodophyllotoxins targeting microtubules in cancer cells” (Eur J Med Chem, 2016):
Calls of active or inactive are those of the source. The calls are words filed in the database; no cut-off is given here.

Columns and labels:
Type in all cases: cell-based
[1] = tested on: MCF7; assay: Induction of microtubule cytoskeleton destabilization in human MCF7 cells assessed as nuclear atypia at 250 nM after 6 hrs by Hoechst 33342 staining-based confocal fluorescence microscopy
In short: (§1)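 MCF-7 cells in RPMI 1640 with 10% FBS were grown on glass coverslips for 42 h to 70–80% confluency. They were exposed to 250 nM compound or 0.01% DMSO for 6 h, then fixed in methanol at −20 °C for 10 min. Staining used anti-α-tubulin (1:2000) with Alexa488 secondary (1:400) and Hoechst 33342 (1 μg/ml), imaged by confocal microscopy (63x oil). There were three independent experiments, each in duplicate.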

[2] = tested on: MCF7; assay: Induction of microtubule cytoskeleton destabilization in human MCF7 cells assessed as pyknosis at 250 nM after 6 hrs by Hoechst 33342 staining-based confocal fluorescence microscopy; in short: as §1
[3] = tested on: MCF7; assay: Inhibition of microtubule cytoskeleton polymerization in human MCF7 cells assessed as repolymerization at 250 nM cells preincubated on ice followed rewarmed to 37 degC in presence of compound for 30 mins by Hoechst 33342 staining-based confocal fluorescence microscopy
In short: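 No pre-treatment: after 42 h on coverslips, MCF-7 cells were held on ice for 30 min to depolymerise microtubules. A cold control set was fixed at once; the rest were rewarmed for 30 min at 37 °C/5% CO2 with 250 nM compound or 0.01% DMSO. All were fixed in methanol at −20 °C, stained for α-tubulin and Hoechst, and examined by confocal imaging. There were three independent experiments.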

[4] = tested on: MCF7; assay: Inhibition of microtubule cytoskeleton polymerization in human MCF7 cells assessed as repolymerization at 250 nM pretreated for 6 hrs followed by incubation for 30 mins on ice then rewarmed to 37 degC for 30 mins by Hoechst 33342 staining-based confocal fluorescence microscopy
In short: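 Pre-treatment: MCF-7 cells on coverslips were exposed to 250 nM compound or 0.01% DMSO for 6 h, then held at 4 °C on ice for 30 min. One set was fixed after cold depolymerisation; the others were returned to 37 °C/5% CO2 for 30 min to repolymerise. Cells were fixed in −20 °C methanol, stained for α-tubulin and Hoechst, and imaged by confocal microscopy. There were three independent experiments.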

[5] = tested on: MCF7; assay: Induction of microtubule cytoskeleton destabilization in human MCF7 cells assessed as accumulation of binucleate cells at 250 nM after 6 hrs by Hoechst 33342 staining-based confocal fluorescence microscopy; in short: as §1
[6] = tested on: MCF7; assay: Induction of microtubule cytoskeleton destabilization in human MCF7 cells assessed as uncongressed/misaligned chromosomes at 250 nM after 6 hrs by Hoechst 33342 staining-based confocal fluorescence microscopy; in short: as §1
[7] = tested on: MCF7; assay: Induction of microtubule cytoskeleton destabilization in human MCF7 cells assessed as abberation in spindle morphology and polarity at 250 nM after 6 hrs by Hoechst 33342 staining-based confocal fluorescence microscopy; in short: as §1
[8] = tested on: MCF7; assay: Induction of microtubule cytoskeleton destabilization in human MCF7 cells assessed as shorter and more disorderd microtubule at 250 nM after 6 hrs by Hoechst 33342 staining-based confocal fluorescence microscopy; in short: as §1

Structure (SMILES)	Activity [1]	Activity [2]	inhibition [3]	inhibition [4]	Activity [5]	Activity [6]	Activity [7]	Activity [8]
COc1cc([C@@H]2c3cc4c(cc3[C@H](O)[C@H]3COC(=O)[C@H]23)OCO4)cc(OC)c1OC	Active	Active						
O=C1OC[C@]2(O)Nc3c(c4cccnc4c4ncccc34)[C@@H](c3ccccc3C(F)(F)F)[C@@H]12 (mixture of isomers)	Active	Active	inactive	inactive	Active	Active	Active	Active
O=C1OC[C@]2(O)Nc3c(c4cccnc4c4ncccc34)[C@@H](c3ccccc3OC(F)(F)F)[C@H]12 (mixture of isomers)	Active	Active	inactive	inactive	Active	Active	Active	Active
